From PubChem BioAssay
TRPC4 block: inhibitors of mouse TRPC4 channel, primary screen, Fluo4 calcium, HEK293 TRPC4beta/mu-opioid cells. Short transient receptor potential channel 4 (Mus musculus), Q9QUQ5. DAMGO-evoked Fluo4 calcium flux; active compounds read low. B-score at 10 µM. 300,000 compounds, 0.39% hits;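 active = B-score over 3 SD under the library average, no early fluorescence shift, positive overall ratio signal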
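Assay system: HEK293 cells with stable TRPC4beta plus mu-opioid receptor expression. Dosing: single dose. Measured by: Fluo4 Ca2+ flux fluorescence. Also added: DAMGO in two steps, submaximal then maximal. Read-out: B score from integrated Fluo4 fluorescence ratio.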
TRPC4 PAM: positive allosteric modulators of TRPC4, primary screen, cell-based, mouse TRPC4beta, HEK293 mu-opioid, Fluo-4 calcium; Short transient receptor potential channel 4 (Mus musculus), Q9QUQ5; DAMGO EC20, Fluo-4 Ca2+ flux; active compounds read high; B-score at 10 µM; 310,000 compounds, 0.42% hits; AID 2227, 2009;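 active = B-score of calcium response area above 5 SD of library B-scores, with initial fluorescence ratio within 5 SD of library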;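 also: B-score of integrated fluorescence ratio over time as area under calcium response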
TRPC4 act: activators of mouse TRPC4 channel, primary screen, Fluo4 calcium, HEK293 TRPC4beta/mu-opioid cells. 310,000 compounds, 0.49% hits. B-score at 10 µM. Fluo4 calcium fluorescence; active compounds read high;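 active = B-score above 5 SD of library B-scores, and initial fluorescence ratio not above library mean plus 5 SD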;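 also: positive B-score marks a calcium rise read as TRPC4 activation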
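Material: HEK293 stable line with TRPC4beta plus mu-opioid receptor; technique: Fluo4 calcium-sensitive dye fluorescence, kinetic, 1 Hz baseline; timing: Fluo4 dye loading 45 min at room temperature, 110 s recording; controls: assay buffer as low control, maximal DAMGO as high control; read-out: integrated baseline-normalised fluorescence ratio, converted to per-well B score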
TRPC6 inh: mouse TRPC6 channel inhibitors, primary screen, cell-based, HEK293, membrane potential dye | Short transient receptor potential channel 6 (Mus musculus), Q61143 | ACh-evoked depolarization; active compounds read low | B-score at 10 µM | 310,000 compounds, 1.1% hits;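 active = B-score under library mean minus 3 SD, initial fluorescence not abnormally high, positive integrated signal ratio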;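 also: B-score derived from integrated fluorescence ratio over the kinetic read; more negative B-score means stronger inhibition of depolarization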
Kir21 inh: inhibitors of mouse Kir2.1 inward-rectifier potassium channel; Inward rectifier potassium channel 2 (Mus musculus), P35561; HEK293-Kir2.1, FluxOR thallium flux fluorescence; active compounds read low; B-score at 10 µM; 310,000 compounds, 0.85% hits; AID 1672, 2009;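 active = fluorescence ratio B-score at or below minus 3 SD of library scores, with starting-brightness B-score within 2 SD, cut at about -4.2 in these data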;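 also: channel flux triggered by added potassium and thallium sulfate stimulus; B-score of peak minus minimum fluorescence over baseline after thallium stimulus; more negative B-score means stronger Kir2.1 block with less thallium influx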
TRPC6 act: mouse TRPC6 channel activators, primary screen, cell-based, HEK293, membrane potential dye; B-score at 10 µM; Short transient receptor potential channel 6 (Mus musculus), Q61143; HEK293-TRPC6 membrane potential dye fluorescence; active compounds read high; 310,000 compounds, 0.13% hits;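 active = B-score of the integrated fluorescence ratio above library mean plus 3 SD, and starting fluorescence ratio within library mean plus 5 SD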;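 also: higher score means more depolarization so channel activation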
* marks the source's active call; other numbers are inactive results; i = inactive. Rows were chosen to be rich in hits. Some 2.9% of all compounds tested hit in one or more screens of this group.

SMILES	TRPC4 block	TRPC4 PAM	TRPC4 act	TRPC6 inh	Kir21 inh	TRPC6 act
Cc1cc(F)ccc1S(=O)(=O)Nc1nc2ccccc2nc1Cl	i	i	i	i	-0.87	i
COc1cc(NC(=O)CCN2CCN(C/C=C/c3ccccc3)CC2)cc(OC)c1	i	10*	73*	i	0.08	i
O=C(Nc1ccccc1)C(Cl)C(=O)c1ccccc1 (stereo not given)	i	i	i	i	-8.3*	i
COc1ccc(C(=O)/C(=C\c2ccco2)N2C=CC=CC2=C(C#N)C#N)cc1	i	i	i	i	-9.9*	i
c1coc(CN=C2NC(=NCc3ccco3)c3ccccc32)c1	-7*	i	i	i	-6.2*	i
O=C(C1CCCN(Cc2ccncc2)C1)N1CCc2ccccc2C1 (stereo not given)	i	i	164*	i	1.4	i
COCCCNCCCOc1ccc(Cl)cc1C(C)(C)C	i	i	i	i	-5.1*	i
COc1cccc(CNCC(O)COc2ccc(C(=O)c3ccccc3)cc2)c1 (stereo not given)	i	i	i	i	-5.4*	i
N=C1SCC(=O)N1c1ccc(Cl)cc1	i	i	i	i	-0.95	i
CCn1cc(CN2CCC(C(=O)Nc3ccc(Oc4ccccc4)nc3)CC2)cn1	i	i	i	i	-0.31	i
Nc1nc(SCc2ccc(Cl)cc2Cl)nc2nc3c(cc12)CCCC3	i	i	i	i	-0.61	i
COc1cc(CNCCN2CCOCC2)ccc1OCc1ccc(Cl)cc1Cl	i	i	i	i	-7.6	i
COc1cccc(-c2cc(CC3(O)CCN(CCCc4ccccc4)CC3)on2)c1	i	i	i	i	-2.8	i
Cc1ccc(S(=O)(=O)NCCCNS(=O)(=O)c2ccccc2[N+](=O)[O-])cc1	i	i	i	i	-0.99	i
COc1cc(CCC(=O)OCC(=O)NCc2ccc(Cl)cc2)cc(OC)c1OC	i	i	i	i	-4.4*	i
Cc1n[nH]c(=O)c2c(NC(=O)CSc3nc4ccccc4c(=O)n3C(C)C)oc(C)c12	i	i	i	i	0.24	i
Cc1cc([N+](=O)[O-])ccc1NCc1ccco1	-6*	i	i	i	-2.1	i
CCCCCN=C(N)N/N=C/c1c[nH]c2ccc(OC)cc12	i	i	66*	i	-9.4	i
CCOC(=O)[C@@H]1[C@H]2COc3ccccc3[C@@H]2N2C(=O)N(c3cccc(C)c3)C(=O)[C@]12C	i	i	i	i	-0.43	i
CCc1cc(=O)oc2cc(OCC(=O)N3CCC[C@H]3C(=O)O)ccc12	i	i	i	i	-0.05	i
Cc1onc(-c2ccccc2Cl)c1C(=O)N1CCN(C/C=C/c2ccccc2)CC1	i	i	101*	i	-0.34	i
CCOC(=O)C1=C(C)N(C)C(=S)NC1c1ccc(Cl)cc1 (stereo not given)	-6*	i	i	i	-2.7	i
CNC(=O)c1nnsc1S(=O)(=O)c1ccc(Cl)cc1	i	i	i	i	-8.7*	i
COc1ccc(CNC(=O)CN(Cc2ccc(F)cc2)C(=O)c2csnn2)cc1	i	i	i	i	-0.66	i
